Laboratory results reported in ChEMBL document CHEMBL1765003, “Discovery of (1S,2R,3R)-2,3-dimethyl-2-phenyl-1-sulfamidocyclopropanecarboxylates: novel and highly selective aggrecanase inhibitors” (J Med Chem, 2011).

Experiments:
Cytochrome P450 3A4 = Cytochrome P450 3A4 (Homo sapiens, UniProt P08684); assay: Inhibition of CYP3A4 at up to 50 uM; assay type: ADME
Cytochrome P450 2C19 = Cytochrome P450 2C19 (Homo sapiens, UniProt P33261); assay: Inhibition of CYP2C19 at up to 50 uM; assay type: ADME
Cytochrome P450 2C19, sequence (P33261 whole entry, the tested form may be a part): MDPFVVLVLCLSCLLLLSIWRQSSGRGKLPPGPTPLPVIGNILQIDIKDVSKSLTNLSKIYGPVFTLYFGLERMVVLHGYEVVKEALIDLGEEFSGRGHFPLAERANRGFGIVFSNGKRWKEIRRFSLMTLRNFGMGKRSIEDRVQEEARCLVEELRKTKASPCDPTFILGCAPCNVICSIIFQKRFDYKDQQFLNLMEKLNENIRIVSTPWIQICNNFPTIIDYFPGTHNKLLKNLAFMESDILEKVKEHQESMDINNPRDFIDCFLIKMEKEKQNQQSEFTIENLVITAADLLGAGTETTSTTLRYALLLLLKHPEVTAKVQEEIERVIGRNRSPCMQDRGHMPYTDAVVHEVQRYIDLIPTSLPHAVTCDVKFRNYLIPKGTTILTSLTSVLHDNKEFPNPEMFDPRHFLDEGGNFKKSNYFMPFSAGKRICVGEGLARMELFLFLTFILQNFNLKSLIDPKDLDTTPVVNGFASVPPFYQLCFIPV

[1] = target: Disintegrin and metalloproteinase domain-containing protein 17 (Homo sapiens, UniProt P78536); assay: Inhibition of human recombinant TACE after 60 mins by fluorescence plate reader
Disintegrin and metalloproteinase domain-containing protein 17, sequence (P78536 whole entry, the tested form may be a part): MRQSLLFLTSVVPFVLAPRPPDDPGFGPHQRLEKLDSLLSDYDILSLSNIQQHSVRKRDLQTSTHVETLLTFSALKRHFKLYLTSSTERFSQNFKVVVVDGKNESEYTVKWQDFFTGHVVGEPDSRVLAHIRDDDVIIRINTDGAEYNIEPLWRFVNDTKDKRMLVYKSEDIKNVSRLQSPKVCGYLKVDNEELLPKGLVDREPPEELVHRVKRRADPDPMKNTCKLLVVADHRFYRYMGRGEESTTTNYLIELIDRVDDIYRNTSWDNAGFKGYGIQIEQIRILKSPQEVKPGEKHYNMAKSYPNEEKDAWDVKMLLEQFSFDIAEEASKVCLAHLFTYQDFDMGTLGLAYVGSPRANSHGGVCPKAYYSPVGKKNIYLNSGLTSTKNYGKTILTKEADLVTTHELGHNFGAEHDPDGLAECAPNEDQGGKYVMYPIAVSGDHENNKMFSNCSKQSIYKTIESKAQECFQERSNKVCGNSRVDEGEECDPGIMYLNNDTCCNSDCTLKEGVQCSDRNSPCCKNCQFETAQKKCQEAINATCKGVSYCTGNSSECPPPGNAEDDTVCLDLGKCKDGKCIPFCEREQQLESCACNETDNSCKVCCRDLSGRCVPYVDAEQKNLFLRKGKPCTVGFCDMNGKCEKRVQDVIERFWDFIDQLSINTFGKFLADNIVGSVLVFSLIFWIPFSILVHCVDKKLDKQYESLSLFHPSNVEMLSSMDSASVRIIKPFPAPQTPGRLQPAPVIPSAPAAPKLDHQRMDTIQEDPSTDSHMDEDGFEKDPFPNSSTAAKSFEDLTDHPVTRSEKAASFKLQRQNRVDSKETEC
Method in brief: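 rh-TACE at 80 ng/mL with 10 μM MCA-Pro-Leu-Ala-Gln-Ala-Val-Dpa-Arg-Ser-Ser-Ser-Arg-NH₂, in 100 mM Tris-HCl pH 7.5, 150 mM NaCl, 10 mM CaCl₂, 0.05% Brij-35. Inhibitor preincubated for 15 min at 25 °C. Fluorescence (ex 325/em 405 nm) read at 60 min. IC50 from three linear-range points; mean of ≥2.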

Interstitial collagenase = target: T1, Interstitial collagenase (Homo sapiens, UniProt P03956); assay: Inhibition of human recombinant MMP1 after 60 mins by fluorescence plate reader
T1 sequence (P03956 whole entry): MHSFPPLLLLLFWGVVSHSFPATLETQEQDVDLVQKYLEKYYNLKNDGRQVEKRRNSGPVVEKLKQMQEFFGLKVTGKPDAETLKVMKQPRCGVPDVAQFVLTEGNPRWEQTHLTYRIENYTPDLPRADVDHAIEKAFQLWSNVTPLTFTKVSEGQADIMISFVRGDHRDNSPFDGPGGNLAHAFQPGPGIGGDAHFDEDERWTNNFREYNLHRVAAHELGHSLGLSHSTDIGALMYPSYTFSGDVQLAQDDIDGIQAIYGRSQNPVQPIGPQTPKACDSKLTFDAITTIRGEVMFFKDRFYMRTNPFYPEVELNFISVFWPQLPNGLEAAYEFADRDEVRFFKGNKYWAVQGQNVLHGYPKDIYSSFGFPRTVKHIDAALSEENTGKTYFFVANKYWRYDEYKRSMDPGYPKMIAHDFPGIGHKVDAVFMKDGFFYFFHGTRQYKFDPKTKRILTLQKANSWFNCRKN
Method in brief: (§1)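 Recombinant human enzyme at 20 ng/mL with 10 μM MOCAc-Lys-Pro-Leu-Gly-Leu-A2pr(Dnp)-Ala-Arg-NH₂, in 100 mM Tris-HCl pH 7.5, 150 mM NaCl, 10 mM CaCl₂, 0.05% Brij-35. Enzyme pretreated with inhibitor for 15 min at 25 °C, then substrate added. Fluorescence (ex 325, em 405 nm) read at 60 min. IC50 taken from three points in the linear range; mean of ≥2 determinations.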

[2] = target: Matrix metalloproteinase-14 (Homo sapiens, UniProt P50281); assay: Inhibition of human recombinant MMP14 after 60 mins by fluorescence plate reader; method in brief: as §1
[3] = target: T2, A disintegrin and metalloproteinase with thrombospondin motifs 5 (Homo sapiens, UniProt Q9UNA0); assay: Inhibition of human recombinant aggrecanase 2 after 150 mins by fluorescence plate reader
T2 sequence (Q9UNA0 whole entry): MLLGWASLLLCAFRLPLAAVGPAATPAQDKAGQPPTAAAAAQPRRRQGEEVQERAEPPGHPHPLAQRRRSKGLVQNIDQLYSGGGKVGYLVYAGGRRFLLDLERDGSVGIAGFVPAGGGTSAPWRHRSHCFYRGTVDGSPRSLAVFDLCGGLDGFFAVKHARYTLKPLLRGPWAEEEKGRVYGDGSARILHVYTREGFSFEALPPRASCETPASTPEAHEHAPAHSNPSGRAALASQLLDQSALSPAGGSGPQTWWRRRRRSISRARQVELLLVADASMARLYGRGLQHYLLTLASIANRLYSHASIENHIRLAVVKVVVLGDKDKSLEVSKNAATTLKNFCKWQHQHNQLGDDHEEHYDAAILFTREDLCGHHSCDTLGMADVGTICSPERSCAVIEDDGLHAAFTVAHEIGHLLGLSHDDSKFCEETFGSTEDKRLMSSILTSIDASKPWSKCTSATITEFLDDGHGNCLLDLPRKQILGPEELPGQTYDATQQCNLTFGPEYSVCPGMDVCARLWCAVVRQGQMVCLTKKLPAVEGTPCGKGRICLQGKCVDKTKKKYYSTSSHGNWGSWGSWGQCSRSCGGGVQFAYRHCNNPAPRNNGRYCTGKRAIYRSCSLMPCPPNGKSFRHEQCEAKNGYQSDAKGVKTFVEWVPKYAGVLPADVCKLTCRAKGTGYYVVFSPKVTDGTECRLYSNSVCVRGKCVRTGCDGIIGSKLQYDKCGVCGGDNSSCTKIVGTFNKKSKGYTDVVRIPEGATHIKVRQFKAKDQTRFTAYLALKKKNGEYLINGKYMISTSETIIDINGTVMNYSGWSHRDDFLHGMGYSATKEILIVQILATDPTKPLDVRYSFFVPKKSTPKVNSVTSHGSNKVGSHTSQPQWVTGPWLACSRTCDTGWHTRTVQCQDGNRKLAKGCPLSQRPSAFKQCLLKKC

Cytochrome P450 2C9 = Cytochrome P450 2C9 (Homo sapiens, UniProt P11712); assay: Inhibition of CYP2C9 at up to 50 uM; assay type: ADME
Cytochrome P450 2C9, sequence (P11712 whole entry): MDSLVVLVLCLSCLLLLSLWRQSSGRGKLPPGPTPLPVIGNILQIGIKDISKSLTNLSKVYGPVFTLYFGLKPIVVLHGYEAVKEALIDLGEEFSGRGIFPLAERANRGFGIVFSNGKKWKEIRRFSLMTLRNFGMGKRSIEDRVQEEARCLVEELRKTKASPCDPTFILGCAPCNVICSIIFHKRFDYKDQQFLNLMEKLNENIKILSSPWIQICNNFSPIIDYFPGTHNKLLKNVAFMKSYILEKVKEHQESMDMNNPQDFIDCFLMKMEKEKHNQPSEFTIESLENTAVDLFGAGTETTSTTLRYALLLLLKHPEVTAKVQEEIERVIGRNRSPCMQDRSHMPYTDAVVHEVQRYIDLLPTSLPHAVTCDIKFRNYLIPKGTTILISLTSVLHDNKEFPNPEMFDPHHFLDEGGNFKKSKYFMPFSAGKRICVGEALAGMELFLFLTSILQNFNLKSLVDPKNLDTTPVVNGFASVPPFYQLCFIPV

Cytochrome P450 2D6 = Cytochrome P450 2D6 (Homo sapiens, UniProt P10635); assay: Inhibition of CYP2D6 at up to 50 uM; assay type: ADME
Cytochrome P450 2D6, sequence (P10635 whole entry): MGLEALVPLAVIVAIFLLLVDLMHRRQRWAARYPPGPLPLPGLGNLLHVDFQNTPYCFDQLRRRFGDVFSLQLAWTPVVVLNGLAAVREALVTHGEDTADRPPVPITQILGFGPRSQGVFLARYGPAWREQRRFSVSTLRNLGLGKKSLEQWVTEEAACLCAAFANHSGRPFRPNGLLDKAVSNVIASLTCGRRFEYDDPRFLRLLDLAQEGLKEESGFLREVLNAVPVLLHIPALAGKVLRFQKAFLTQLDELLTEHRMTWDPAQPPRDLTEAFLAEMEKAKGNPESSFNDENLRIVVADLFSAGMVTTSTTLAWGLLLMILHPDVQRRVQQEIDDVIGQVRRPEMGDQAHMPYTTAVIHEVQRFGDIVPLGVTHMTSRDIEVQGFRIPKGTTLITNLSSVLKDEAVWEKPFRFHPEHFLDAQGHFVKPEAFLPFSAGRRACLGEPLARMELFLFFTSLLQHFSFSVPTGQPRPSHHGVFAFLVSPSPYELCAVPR

Cytochrome P450 1A2 = target: T3, Cytochrome P450 1A2 (Homo sapiens, UniProt P05177); assay: Inhibition of CYP1A2 at up to 50 uM; assay type: ADME
T3 sequence (P05177 whole entry): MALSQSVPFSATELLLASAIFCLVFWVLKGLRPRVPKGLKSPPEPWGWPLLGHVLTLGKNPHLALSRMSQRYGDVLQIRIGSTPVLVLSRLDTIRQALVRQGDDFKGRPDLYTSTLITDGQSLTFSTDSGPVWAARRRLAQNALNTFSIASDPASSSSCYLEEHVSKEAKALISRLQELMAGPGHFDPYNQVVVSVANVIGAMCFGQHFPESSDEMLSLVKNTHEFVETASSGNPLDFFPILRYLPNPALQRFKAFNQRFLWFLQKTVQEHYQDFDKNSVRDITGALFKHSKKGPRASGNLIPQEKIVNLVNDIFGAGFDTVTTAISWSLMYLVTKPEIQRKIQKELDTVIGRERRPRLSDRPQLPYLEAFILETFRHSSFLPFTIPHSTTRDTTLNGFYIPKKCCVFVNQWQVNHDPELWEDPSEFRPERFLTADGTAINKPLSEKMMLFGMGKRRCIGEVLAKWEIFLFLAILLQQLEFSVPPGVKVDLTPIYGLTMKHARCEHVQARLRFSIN

Cytochrome P450 2A6 = target: T4, Cytochrome P450 2A6 (Homo sapiens, UniProt P11509); assay: Inhibition of CYP2A6 at up to 50 uM; assay type: ADME
T4 sequence (P11509 whole entry): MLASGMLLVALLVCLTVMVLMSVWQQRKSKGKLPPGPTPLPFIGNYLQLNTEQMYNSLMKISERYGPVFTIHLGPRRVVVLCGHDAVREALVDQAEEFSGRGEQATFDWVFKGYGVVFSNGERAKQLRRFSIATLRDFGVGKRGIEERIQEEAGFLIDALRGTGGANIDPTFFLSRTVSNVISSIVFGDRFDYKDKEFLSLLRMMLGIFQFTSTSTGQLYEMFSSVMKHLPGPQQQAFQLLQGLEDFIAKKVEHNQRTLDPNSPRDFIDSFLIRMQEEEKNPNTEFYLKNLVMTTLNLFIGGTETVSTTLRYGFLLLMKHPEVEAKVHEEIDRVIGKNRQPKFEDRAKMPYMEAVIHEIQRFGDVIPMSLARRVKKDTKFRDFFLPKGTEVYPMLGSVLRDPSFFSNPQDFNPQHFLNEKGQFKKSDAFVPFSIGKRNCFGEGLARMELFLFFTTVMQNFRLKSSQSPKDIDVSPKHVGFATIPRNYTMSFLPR

[4] = Volume of distribution at steady state in Sprague-Dawley rat at 1 mg/kg, iv; assay type: ADME, organism-based; parameters: dose 1 mg/kg, route intravenous; details: in vivo, read-out: Vdss
Method in brief: (§2)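 Intravenous dose of 1 mg/kg. Blood sampled at 0.50, 1, 2, 4, 8 and 24 h. Plasma obtained by centrifugation at 10 000 rpm for 5 min and kept at −20 °C until analysis.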

[5] = Clearance in Sprague-Dawley rat at 1 mg/kg, iv; assay type: ADME, organism-based; parameters: dose 1 mg/kg, route intravenous; details: in vivo; method in brief: as §2
[6] = Half life in Sprague-Dawley rat at 10 mg/kg, po; assay type: ADME, organism-based; parameters: dose 10 mg/kg, route oral; details: in vivo
[7] = Cmax in Sprague-Dawley rat at 10 mg/kg, po; assay type: ADME, organism-based; parameters: dose 10 mg/kg, route oral; details: in vivo
[8] = AUC in Sprague-Dawley rat at 10 mg/kg, po; assay type: ADME, organism-based; parameters: dose 10 mg/kg, route oral; details: plasma
Rattus norvegicus = assay: Oral bioavailability in Sprague-Dawley rat at 10 mg/kg; assay type: ADME, organism-based; details: in vivo
[9] = target: T5, A disintegrin and metalloproteinase with thrombospondin motifs 4 (Homo sapiens, UniProt O75173); assay: Inhibition of human recombinant aggrecanase 1 after 150 mins by fluorescence plate reader
T5 sequence (O75173 whole entry): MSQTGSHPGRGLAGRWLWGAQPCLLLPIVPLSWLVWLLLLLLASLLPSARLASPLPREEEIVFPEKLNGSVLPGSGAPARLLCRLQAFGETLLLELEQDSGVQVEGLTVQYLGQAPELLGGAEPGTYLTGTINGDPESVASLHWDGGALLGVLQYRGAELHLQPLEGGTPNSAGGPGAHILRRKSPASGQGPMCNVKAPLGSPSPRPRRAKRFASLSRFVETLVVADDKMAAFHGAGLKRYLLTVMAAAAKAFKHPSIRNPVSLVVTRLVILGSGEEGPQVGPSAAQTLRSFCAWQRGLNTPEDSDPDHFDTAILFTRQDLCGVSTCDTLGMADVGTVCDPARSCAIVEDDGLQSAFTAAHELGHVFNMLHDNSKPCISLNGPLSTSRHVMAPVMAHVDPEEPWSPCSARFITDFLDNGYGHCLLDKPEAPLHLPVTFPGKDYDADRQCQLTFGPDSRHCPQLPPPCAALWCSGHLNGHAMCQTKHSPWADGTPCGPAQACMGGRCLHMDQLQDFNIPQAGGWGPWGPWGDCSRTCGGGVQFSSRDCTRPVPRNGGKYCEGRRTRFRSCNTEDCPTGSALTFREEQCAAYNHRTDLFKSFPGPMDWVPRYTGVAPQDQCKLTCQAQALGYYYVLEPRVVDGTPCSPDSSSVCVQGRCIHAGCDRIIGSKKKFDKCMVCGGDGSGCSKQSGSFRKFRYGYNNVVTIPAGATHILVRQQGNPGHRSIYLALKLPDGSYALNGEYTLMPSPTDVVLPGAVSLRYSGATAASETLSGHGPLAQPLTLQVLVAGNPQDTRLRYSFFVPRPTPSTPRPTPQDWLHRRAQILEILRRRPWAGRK

Stromelysin-1 = Stromelysin-1 (Homo sapiens, UniProt P08254); assay: Inhibition of human recombinant MMP3 after 60 mins by fluorescence plate reader
Stromelysin-1, sequence (P08254 whole entry): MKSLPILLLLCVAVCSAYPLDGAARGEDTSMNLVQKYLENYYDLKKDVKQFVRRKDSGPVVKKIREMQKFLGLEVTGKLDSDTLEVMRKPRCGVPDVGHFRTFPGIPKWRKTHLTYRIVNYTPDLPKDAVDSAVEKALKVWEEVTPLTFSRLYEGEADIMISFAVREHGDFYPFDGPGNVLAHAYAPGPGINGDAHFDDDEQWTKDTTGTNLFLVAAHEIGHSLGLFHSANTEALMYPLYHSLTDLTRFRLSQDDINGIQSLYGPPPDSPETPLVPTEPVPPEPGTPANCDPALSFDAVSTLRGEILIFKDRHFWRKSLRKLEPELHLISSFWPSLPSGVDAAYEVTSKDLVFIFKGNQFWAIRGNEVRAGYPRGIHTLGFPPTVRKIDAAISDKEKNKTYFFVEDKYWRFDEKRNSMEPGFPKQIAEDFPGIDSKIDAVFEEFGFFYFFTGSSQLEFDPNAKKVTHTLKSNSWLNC
Method in brief: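 rh-MMP-3 at 40 ng/mL with 10 μM MOCAc-Arg-Pro-Lys-Pro-Val-Glu-Nva-Trp-Arg-Lys(Dnp)-NH₂, in Tris-HCl pH 7.5/NaCl/CaCl₂/Brij-35 buffer. Inhibitor preincubated for 15 min at 25 °C. Fluorescence (ex 325/em 405 nm) read at 60 min. IC50 from three central linear points; at least two determinations averaged.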

[10] = target: Matrix metalloproteinase-9 (Homo sapiens, UniProt P14780); assay: Inhibition of human recombinant MMP9 after 60 mins by fluorescence plate reader
Matrix metalloproteinase-9, sequence (P14780 whole entry): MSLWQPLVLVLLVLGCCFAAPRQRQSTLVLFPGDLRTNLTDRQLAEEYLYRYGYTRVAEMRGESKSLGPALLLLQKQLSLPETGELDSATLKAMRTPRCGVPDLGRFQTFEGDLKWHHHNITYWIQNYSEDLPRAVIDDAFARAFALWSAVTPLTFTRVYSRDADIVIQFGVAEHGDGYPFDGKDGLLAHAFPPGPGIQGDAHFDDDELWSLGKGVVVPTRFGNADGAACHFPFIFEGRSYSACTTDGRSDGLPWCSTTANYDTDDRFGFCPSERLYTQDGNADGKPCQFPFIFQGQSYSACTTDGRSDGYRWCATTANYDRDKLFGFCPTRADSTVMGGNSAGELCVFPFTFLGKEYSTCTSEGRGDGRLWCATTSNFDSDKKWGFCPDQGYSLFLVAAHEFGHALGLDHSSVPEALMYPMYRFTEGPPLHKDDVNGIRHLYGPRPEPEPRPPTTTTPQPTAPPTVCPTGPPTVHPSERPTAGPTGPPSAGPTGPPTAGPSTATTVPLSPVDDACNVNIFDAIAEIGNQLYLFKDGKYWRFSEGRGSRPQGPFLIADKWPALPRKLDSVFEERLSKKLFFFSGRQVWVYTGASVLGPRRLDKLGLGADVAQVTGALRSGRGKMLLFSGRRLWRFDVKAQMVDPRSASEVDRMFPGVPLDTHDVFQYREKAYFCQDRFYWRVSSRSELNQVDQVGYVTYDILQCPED
Method in brief: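 rh-MMP-9 at 4 ng/mL with 10 μM MOCAc-Pro-Leu-Gly-Leu-A2pr(Dnp)-Ala-Arg-NH₂, in 100 mM Tris-HCl pH 7.5, 150 mM NaCl, 10 mM CaCl₂, 0.05% Brij-35. Enzyme and inhibitor preincubated for 15 min at 25 °C before substrate. Fluorescence (ex 325/em 405 nm) read at 60 min. IC50 from three linear-range points; ≥2 runs averaged.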

Collagenase 3 = Collagenase 3 (Homo sapiens, UniProt P45452); assay: Inhibition of human recombinant MMP13 after 60 mins by fluorescence plate reader
Method in brief: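 rh-MMP-13 at 40 ng/mL with 5 μM 7-MCA-Pro-CHA-Gly-NVal-His-Ala-DPA, in Tris-HCl pH 7.5/NaCl/CaCl₂/0.05% Brij-35. Pretreatment with inhibitor for 15 min at 25 °C, then substrate started the reaction. Fluorescence (ex 325/em 405 nm) read at 60 min. IC50 from three central linear points, averaged over ≥2 determinations.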

Cytochrome P450 3A4, sequence (P08684 whole entry): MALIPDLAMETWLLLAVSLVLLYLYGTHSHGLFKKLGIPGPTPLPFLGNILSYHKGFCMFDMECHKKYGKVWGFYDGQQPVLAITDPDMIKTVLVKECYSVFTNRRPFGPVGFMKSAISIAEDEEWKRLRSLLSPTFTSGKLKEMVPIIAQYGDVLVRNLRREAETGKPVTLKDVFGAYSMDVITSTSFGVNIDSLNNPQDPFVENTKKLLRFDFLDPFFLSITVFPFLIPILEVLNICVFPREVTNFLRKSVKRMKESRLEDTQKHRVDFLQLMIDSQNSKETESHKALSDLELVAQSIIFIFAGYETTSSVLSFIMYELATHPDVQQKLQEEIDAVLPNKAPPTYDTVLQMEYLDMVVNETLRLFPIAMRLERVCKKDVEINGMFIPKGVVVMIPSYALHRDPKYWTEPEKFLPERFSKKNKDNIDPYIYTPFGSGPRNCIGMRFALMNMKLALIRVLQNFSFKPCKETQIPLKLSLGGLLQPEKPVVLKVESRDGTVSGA

| Structure (SMILES) | inhibition (INH) (Cytochrome P450 3A4) | inhibition (INH) (Cytochrome P450 2C19) | IC50 [1] | IC50 (Interstitial collagenase) | IC50 [2] | IC50 [3] | inhibition (INH) (Cytochrome P450 2C9) | inhibition (INH) (Cytochrome P450 2D6) | inhibition (INH) (Cytochrome P450 1A2) | inhibition (INH) (Cytochrome P450 2A6) | Vd [4] | clearance [5] | half-life [6] | Cmax [7] | AUC [8] | F (Rattus norvegicus) | IC50 [9] | IC50 (Stromelysin-1) | IC50 [10] | IC50 (Collagenase 3) |
| --- | --- | --- | --- | --- | --- | --- | --- | --- | --- | --- | --- | --- | --- | --- | --- | --- | --- | --- | --- | --- |
| C[C@@H]1[C@](C)(c2ccccc2)[C@]1(NS(=O)(=O)N1CCn2c(nc3cc(F)ccc32)C1)C(=O)O | Not Active | Not Active | > 10000 nM | > 10000 nM | > 10000 nM | 14 nM | Not Active | Not Active | Not Active | Not Active | 0.7 L/kg | 10 mL/min/kg | 2 h | 17.4 µM | 76.9 µM·h | 196% |  |  |  |  |
| C[C@@H]1[C@H](c2ccccc2)[C@]1(NS(=O)(=O)c1ccc(-n2cc(Cl)cn2)s1)C(=O)O |  |  |  |  | 3.9 nM |  |  |  |  |  |  |  |  |  |  |  | 4 nM | 68 nM | 58 nM | 3.4 nM |
